Test results: ChEMBL document CHEMBL1121632, “Oxime and dithiolane derivatives of 5-formyl-2'-deoxyuridine and their 5'-phosphates: antiviral effects and thymidylate synthetase inhibition” (J Med Chem, 1980)
Converted amounts (≈) assume the structure as drawn.

How the values were obtained:
[1] = Concentration required to reduce virus HSV-2G induced cytogenicity in primary rabbit kidney (PRK); Range is 1-2; assay type: functional; conditions: Oryctolagus cuniculus; read-out: ID50 (the source's name)
[2] = Concentration required to reduce HSV-1 F virus induced cytogenicity in primary rabbit kidney (PRK); Range is 1-2; assay type: functional; conditions: Oryctolagus cuniculus; read-out: ID50 (the source's name)
[3] = Concentration required to reduce [Me-H]dThd incorporation into DNA in primary rabbit kidney (PRK); assay type: functional; conditions: Oryctolagus cuniculus, read-out: ID50 (the source's name)
How it was run: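 [methyl-3H]dThd incorporation into DNA of primary rabbit kidney cell cultures was measured with test compound present. ID50 is the concentration reducing dThd incorporation into DNA by 50%.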

[4] = Concentration required to reduce HSV-2 Lyons virus induced cytogenicity in primary rabbit kidney (PRK); Range is 2-4; assay type: functional; conditions: Oryctolagus cuniculus; read-out: ID50 (the source's name)
[5] = Ratio of ID50 for [Me-H]dThd to ID50 for [1,2-H]dUrd; assay type: functional
How it was run: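 The ratio is the ID50 for [Me-3H]dThd incorporation divided by the ID50 for [1',2'-3H]dUrd incorporation into PRK cell DNA. Each ID50 is the concentration giving 50% reduction of incorporation. The ratio is treated as a parameter for selective in vivo thymidylate synthetase inhibition.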

[6] = Concentration required to reduce [1,2-H]dUrd incorporation into DNA in primary rabbit kidney (PRK); assay type: functional; conditions: Oryctolagus cuniculus; read-out: ID50 (the source's name)
How it was run: (§1)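 PRK cell cultures (10^5 cells per well) were pulsed with 2'-deoxy[1',2'-3H]uridine (42 Ci/mmol) at 0.25 μCi, or 6 pmol, per well. Compound concentration cutting label incorporation into cellular DNA by 50% was taken as ID50.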

[7] = Concentration required to reduce HSV-1 KOS virus induced cytogenicity in primary rabbit kidney (PRK); Range is 1-2; assay type: functional; conditions: Oryctolagus cuniculus; read-out: ID50 (the source's name)
[8] = Minimum Cytotoxic concentration in primary rabbit kidney (PRK); assay type: tissue-based, Oryctolagus cuniculus; conditions: primary rabbit kidney (PRK) cells
How it was run: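 Primary rabbit kidney cell cultures, the same cells used for the virus cytopathogenicity assays, were exposed to the compound. Cytotoxicity was read as the lowest concentration causing a microscopically visible change in cell morphology.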

[9] = Concentration required to reduce vaccinia virus induced cytogenicity in primary rabbit kidney (PRK); Range is 0.1-0.2; assay type: functional; conditions: Oryctolagus cuniculus; read-out: ID50 (the source's name)
[10] = Concentration required to reduce HV2 196 virus induced cytogenicity in primary rabbit kidney (PRK); Range is 1-4; assay type: functional; conditions: Oryctolagus cuniculus; read-out: ID50 (the source's name)
[11] = Concentration required to reduce HSV-1 McIntyre virus induced cytogenicity in primary rabbit kidney (PRK); assay type: functional; conditions: Oryctolagus cuniculus, read-out: ID50 (the source's name)
[12] = Concentration required to reduce HSV-1 KOS virus induced cytogenicity in primary rabbit kidney (PRK); assay type: functional; conditions: Oryctolagus cuniculus; read-out: ID50 (the source's name)
[13] = Concentration required to reduce HSV-1 F virus induced cytogenicity in primary rabbit kidney (PRK); assay type: functional; conditions: Oryctolagus cuniculus; read-out: ID50 (the source's name)
[14] = Concentration required to reduce HV2 196 virus induced cytogenicity in primary rabbit kidney (PRK); assay type: functional; conditions: Oryctolagus cuniculus; read-out: ID50 (the source's name)
[15] = Concentration required to reduce vaccinia virus induced cytogenicity in primary rabbit kidney (PRK); assay type: functional; conditions: Oryctolagus cuniculus; read-out: ID50 (the source's name)
[16] = Concentration required to reduce HSV-2 Lyons virus induced cytogenicity in primary rabbit kidney (PRK); assay type: functional; conditions: Oryctolagus cuniculus; read-out: ID50 (the source's name)
[17] = Concentration required to reduce [1,2-H]dUrd incorporation into DNA in n primary rabbit kidney (PRK); assay type: functional; conditions: Oryctolagus cuniculus; read-out: ID50 (the source's name); how it was run: as §1
[18] = Concentration required to reduce virus HSV-2G induced cytogenicity in primary rabbit kidney (PRK); assay type: functional; conditions: Oryctolagus cuniculus; read-out: ID50 (the source's name)

Row | Compound | IC50 [1] | IC50 [2] | IC50 [3] | IC50 [4] | Ratio [5] | IC50 [6] | IC50 [7] | MCC [8] | IC50 [9] | IC50 [10] | IC50 [11] | IC50 [12] | IC50 [13] | IC50 [14] | IC50 [15] | IC50 [16] | IC50 [17] | IC50 [18]
1 | O=Cc1cn([C@H]2C[C@H](O)[C@@H](CO)O2)c(=O)[nH]c1=O | 1 µg/mL (≈ 3.9 µM) | 1 µg/mL (≈ 3.9 µM) | 75 µg/mL (≈ 293 µM) | 2 µg/mL (≈ 7.81 µM) | 375 | 0.2 µg/mL (≈ 0.781 µM) | 1 µg/mL (≈ 3.9 µM) | 4 µg/mL | 0.1 µg/mL (≈ 0.39 µM) | 1 µg/mL (≈ 3.9 µM) | 0.7 µg/mL (≈ 2.73 µM) |  |  |  |  |  |  | 
2 | O=c1[nH]c(=O)n([C@H]2C[C@H](O)[C@@H](CO)O2)cc1C1SCCS1 |  |  | 100 µg/mL (≈ 301 µM) |  | 1 |  |  | > 400 µg/mL |  |  | 300 µg/mL (≈ 903 µM) | 300 µg/mL (≈ 903 µM) | 150 µg/mL (≈ 451 µM) | 300 µg/mL (≈ 903 µM) | 200 µg/mL (≈ 602 µM) | > 400 µg/mL | 100 µg/mL (≈ 301 µM) | 200 µg/mL (≈ 602 µM)
3 | O=c1[nH]c(=O)n([C@H]2C[C@H](O)[C@@H](CO)O2)cc1/C=N/O |  |  | 300 µg/mL (≈ 1110 µM) |  | 40 | 7.5 µg/mL (≈ 27.7 µM) |  | 100 µg/mL |  |  | 0.7 µg/mL (≈ 2.58 µM) | 0.7 µg/mL (≈ 2.58 µM) | 1 µg/mL (≈ 3.69 µM) | 20 µg/mL (≈ 73.7 µM) | 10 µg/mL (≈ 36.9 µM) | 20 µg/mL (≈ 73.7 µM) |  | 7 µg/mL (≈ 25.8 µM)
